Only some compounds are listed: those with a hit (about 2% of all), similar ones and a draw of the others.
NR2E3 ag-1: human photoreceptor-specific nuclear receptor agonism. inhibition of corepressor binding, % at 3.98 µM. CHO-S Gal4-NCOR/VP16-NR2E3 two-hybrid, luciferase. actives 0.35% (n = 360,000). AID 602229. Q9Y5X4;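 active = inhibition above the mean of all tested compounds plus 3 SD, cut at about 70% in these data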;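 also: 0% = DMSO with NR2E3 transfected cells and 100% = cells lacking NR2E3 construct; higher means lower luciferase signal from less NR2E3 corepressor binding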
Rev-erbA mod: Rev-erb alpha (human) modulation. actives 0.79% (n = 370,000). Rev-erbα–FITC-DNA binding, fluorescence polarization, 90 min. activity, % at 10 µM;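 active = activity above about 14%, limit read from the data; passing the limit was not always enough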;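 also: 0% = DMSO wells with 35 nM protein and 100% = DMSO wells with 750 nM protein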
PG9 Ab binder: small molecules binding HIV-1 gp120 antibody PG9; TR-FRET gp120-PG9 antibody binding; actives 0.43% (n = 360,000); inhibition, % at 6.7 µM; in the data active = inhibition above about 8.5%
Neddyl block: cullin neddylation inhibition; calls only at 25 µM; actives 0.58% (n = 360,000); AID 651699; P61081+Q13564; TR-FRET cullin neddylation, biochemical; in the data active = inhibition above about 36%
Target sequence (P61081 whole entry, looked up): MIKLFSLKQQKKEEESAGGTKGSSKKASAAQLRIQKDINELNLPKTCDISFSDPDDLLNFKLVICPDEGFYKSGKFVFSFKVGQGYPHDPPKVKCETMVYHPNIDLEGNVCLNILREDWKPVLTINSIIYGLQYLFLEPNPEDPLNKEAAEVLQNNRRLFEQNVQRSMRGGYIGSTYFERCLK
Target sequence (Q13564 whole entry, looked up): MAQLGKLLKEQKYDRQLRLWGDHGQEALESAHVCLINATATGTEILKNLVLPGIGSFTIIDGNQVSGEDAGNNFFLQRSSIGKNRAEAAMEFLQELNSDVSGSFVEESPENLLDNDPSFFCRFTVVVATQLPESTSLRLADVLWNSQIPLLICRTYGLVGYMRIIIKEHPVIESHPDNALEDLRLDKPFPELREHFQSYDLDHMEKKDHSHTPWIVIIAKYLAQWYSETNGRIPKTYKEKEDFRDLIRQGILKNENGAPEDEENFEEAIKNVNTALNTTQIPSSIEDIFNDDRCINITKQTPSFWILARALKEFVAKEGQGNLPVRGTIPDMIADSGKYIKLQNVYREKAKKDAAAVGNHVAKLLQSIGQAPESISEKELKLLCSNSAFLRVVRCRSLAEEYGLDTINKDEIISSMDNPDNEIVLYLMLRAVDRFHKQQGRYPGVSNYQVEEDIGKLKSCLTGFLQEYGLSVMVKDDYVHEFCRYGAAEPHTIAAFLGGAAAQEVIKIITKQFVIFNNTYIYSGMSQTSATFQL
NR2E3 ag-2: activates human photoreceptor nuclear receptor NR2E3; Q9Y5X4; GST-NR2E3/biotin-RetCOR TR-FRET, 1536-well; inhibition of corepressor binding, % at 4.78 µM; actives 0.12% (n = 320,000); AID 2300;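 active = percent inhibition above the cutoff of mean plus 3 SD of all tested compounds, set per screening campaign, cut at about 20% in these data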;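 also: 0% = DMSO wells and 100% = biotin wells as full block of FRET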
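Material: NR2E3–RetCOR corepressor complex | Quantity: 1.35 nM GST-tagged NR2E3 final | Schedule: 5 h at 4 °C | Replication: Singlicate compound wells | Reagent: RetCOR corepressor, biotinylated, 7 nM | Controls: Biotin wells as high control, 0.6% DMSO wells as low control | Signal: TR-FRET, Eu(K)-anti-GST donor, streptavidin-D2 acceptor, ex 340, em 617/671 nm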
NR2E3 ag confirm-1: confirmation of human NR2E3 nuclear receptor agonists; activation (reported as inhibition), % at 3.98 µM; cell-free NR2E3 corepressor release, TR-FRET, 5 h; actives 39% (n = 360); shares compounds with NR2E3 ag-2; in the data active = activation above about 20%
PPARg-NCOR2 ag: PPARg-NCOR2 interaction agonism, NR2E3 counter-screen; shares compounds with NR2E3 ag-2; actives 45% (n = 360); TR-FRET PPARg-NCOR2 coregulator interaction, biochemical; inhibition, % at 3.98 µM; AID 504787; in the data active = inhibition above about 20%;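 also: 0% = DMSO vehicle and 100% = wells without protein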
NR2E3 ag confirm-2: NR2E3 agonism confirmed in two-hybrid assay | shares compounds with NR2E3 ag-1 | CHO-S mammalian two-hybrid NR2E3-NCOR, luciferase luminescence | inhibition, % at 3.98 µM | actives 51% (n = 2,300);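 active = average inhibition above a cutoff equal to the mean inhibition of all tested compounds plus one SD, cut at about 70% in these data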;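 also: 0% = DMSO in NR2E3 cells and 100% = DMSO in cells lacking NR2E3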
GAL4-VP16 luc: counter-screen for NR2E3 agonists: GAL4-VP16 reporter inhibitors | actives 29% (n = 2,300) | CHO-S GAL4-VP16 luciferase reporter, luminescence | inhibition, % at 3.98 µM | shares compounds with NR2E3 ag-1;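 active = mean inhibition above a cutoff equal to the average over all tested compounds plus one standard deviation, cut at about 70% in these data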;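 also: luciferase from a UAS reporter driven by GAL4-VP16 transactivation; 0% = DMSO with VP16-transfected cells and 100% = DMSO with cells lacking VP16; higher means less reporter light so more repression of VP16 activity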
* marks the source's active call; other numbers are inactive results; i = inactive; . = no result given; + = active, no number.

SMILES | NR2E3 ag-1 | Rev-erbA mod | PG9 Ab binder | Neddyl block | NR2E3 ag-2 | NR2E3 ag confirm-1 | PPARg-NCOR2 ag | others
Cc1cc(C2C(C#N)=C(N)SC(N)=C2C#N)c(C)s1 | 6.5 | . | . | i | 23.6* | 11.2 | 38.4*
Nc1ccc2nc(-c3ccc(-c4nc5ccc(N)cc5[nH]4)cc3)[nH]c2c1 | . | 13.1 | 0.8 | . | 23.6* | 10.0 | 3.6
O=C(O)c1ccc2c(c1)C1C=CCC1C(c1ccncc1)N2 (centres undefined) | -37.6 | -6.9 | -1.5 | i | 22.8* | 18.2 | -7.1
CCc1ccc2c(c1)NC(=O)C2(C)Cc1ccccc1C#N (centres undefined) | 9.7 | 2.2 | 0.7 | i | . | . | .
CCC(CNc1cc(OC)cc2cccnc12)NC1CCCCC1 (centres undefined) | -9.6 | -23.0 | -4.8 | i | 20.9* | -4.0 | -6.0
C=CCO[C@H]1CN(C(=O)OC)[C@@H](c2ccccc2Br)C[C@H]1OCC=C | . | -0.2 | -1.0 | . | . | . | .
CN(C(=O)c1ccc(NC(=O)Cc2ccc(NC(=O)C3CCN(C(=O)c4ccccc4)CC3)cc2)cc1)C1CC1 | -24.4 | -2.9 | -0.3 | i | 20.8* | 1.2 | -4.0
CC1=CCC(C(=O)O)C(C(=O)Nc2ccc(-c3nc4ccc(C)cc4s3)cc2)C1 (centres undefined) | 50.5 | 4.5 | 0.3 | . | 2.5 | . | . | NR2E3 ag confirm-2=55.1;GAL4-VP16 luc=-37.5
COc1ccc(C2C(C#N)=C(N)SC(N)=C2C#N)cc1OC | 5.6 | 0.3 | 7.8 | i | 11.0 | . | .
COC(=O)Cn1c(=O)c(=O)n(CC(=O)OC)c2ccccc21 | -7.0 | -5.6 | -3.4 | i | 0.4 | . | .
OCCN1CCN(c2nc(-c3ccccc3)c3cc(Br)ccc3n2)CC1 | -19.3 | -1.9 | 8.7* | i | 2.7 | . | .
C=CC(=O)Nc1cccc(Oc2ccnc3[nH]ccc23)c1 | 6.4 | . | . | + | . | . | .
Cc1nn(Cc2ccc(Cl)c(Cl)c2)c(C)c1NC(=O)c1cc(-c2ccc3c(c2)OCO3)on1 | 6.2 | -1.2 | -1.7 | i | -1.9 | . | .
Cc1cc(=O)n(C2CCS(=O)(=O)C2)[nH]1 (centres undefined) | -9.6 | -5.2 | -3.0 | i | 32.6* | -4.9 | -3.5
COC(=O)c1sc(NC(=O)c2cc(-c3ccccc3)nc3ccccc23)c(C#N)c1C | 49.4 | 3.1 | 0.0 | i | -1.2 | . | . | NR2E3 ag confirm-2=53.8;GAL4-VP16 luc=63.4
CCCn1c(=N)n(CC(O)COc2ccc(C)cc2)c2ccccc21 (centres undefined) | 16.8 | 0.0 | 0.2 | i | -4.1 | . | .
CCn1cc(C(=O)NC2CCCc3c2cnn3-c2cccc(C)c2C)cn1 (centres undefined) | 104.9* | 1.2 | -0.4 | i | -0.1 | . | . | NR2E3 ag confirm-2=94.8*;GAL4-VP16 luc=88.3*
Nc1ccc(N2CCCCC2)c2nonc12 | -43.3 | 0.2 | -1.6 | i | 43.1* | -15.9 | -13.9
CC(=O)c1c(C)oc2c1C(=O)c1ccccc1C2=O | -21.6 | 0.5 | -2.6 | i | -3.4 | . | .
COC1=CC(=O)c2nc(Cl)ccc2C1=O | 64.0 | -1.7 | -0.1 | i | . | . | . | NR2E3 ag confirm-2=36.5;GAL4-VP16 luc=33.4
COC(=O)[C@]12C[C@H](CC(=O)NCCC(C)C)C(=O)N(CCC3=CCCCC3)C1=C[C@H](COCc1ccccc1)O[C@@H]2C | . | -6.3 | -0.4 | . | . | . | .
CCSc1cnn(-c2ccccc2)c(=O)c1SCC | -17.1 | -3.0 | 1.1 | i | 21.5* | 4.2 | 0.3
CCc1c(C(=O)Nc2ccccc2)c(C)[nH]c(=S)c1C#N | -4.4 | -4.1 | 0.2 | i | 30.2* | 1.5 | -3.1
CCN1CCN(CCNC(=O)c2ccc(/C=C3\Sc4ccccc4N(Cc4ccccc4F)C3=O)cc2)CC1 | 47.9 | -3.0 | 0.3 | i | 1.0 | . | . | NR2E3 ag confirm-2=-11.2;GAL4-VP16 luc=34.6
O=c1c2cc(O)c(O)cc2oc2cc(O)c(C3OC(CO)C(O)C(O)C3O)c(O)c12 (centres undefined) | -21.0 | -6.5 | -8.1 | i | 29.4* | 19.9* | -5.0
SMILES | NR2E3 ag-1 | Rev-erbA mod | PG9 Ab binder | Neddyl block | NR2E3 ag-2 | NR2E3 ag confirm-1 | PPARg-NCOR2 ag | others
O=C(N/N=C/c1ccccn1)c1cc(-c2ccc(Br)cc2)nc2ccccc12 | -14.7 | 5.2 | -1.1 | + | 4.3 | . | .
CC1(C)Cc2c(c(-c3ccccc3)nc3sc4c(=O)[nH]c(=S)[nH]c4c23)CO1 | . | . | . | . | 20.0* | 19.0 | 11.5
COC(=O)[C@]12C[C@H](CC(=O)NCCCN3CCCC3=O)C(=O)N(CCC3=CCCCC3)C1=C[C@H](COCc1ccccc1)O[C@@H]2C | . | -0.6 | -0.2 | . | . | . | .
O[C@@H]1COC2C1OC[C@@H]2O (some centres undefined) | . | 0.5 | . | . | . | . | .
COc1ccc(NC(=O)Cc2nnc(SCC(=O)Nc3nccs3)n2C)cc1 | 23.4 | -3.7 | -0.1 | i | 5.6 | . | .
Cc1c(F)cccc1NC(=O)CCCCCC1NC(=O)NC1C (centres undefined) | -6.3 | 0.6 | 0.4 | i | 97.3* | 88.7* | 92.2*
CC(=O)[C@@]1(O)CCC2C3C=C(Cl)C4=CC(=O)[C@@H]5C[C@H]5[C@]4(C)C3CC[C@@]21C (some centres undefined) | . | -1.4 | . | . | . | . | .
Cc1cc(-n2c(C)cc(C(=O)COc3cccnc3[N+](=O)[O-])c2C)no1 | -11.7 | -2.7 | -0.8 | i | . | . | .
COc1ccc(CCN2C(=O)C(O)=C(C(=O)c3ccco3)C2c2cccs2)cc1OC (centres undefined) | 9.5 | 2.4 | 3.5 | i | 23.8* | 18.2 | 14.0
Cn1nc(-c2ccccn2)nc2c(=O)n(C)c(=O)nc1-2 | 106.7* | -28.4 | -3.7 | i | 41.5* | 33.3* | 57.3* | NR2E3 ag confirm-2=62.7;GAL4-VP16 luc=63.6
OC(c1ccc(Cl)c(F)c1)c1ncc(-c2cccc(F)c2)[nH]1 (centres undefined) | 73.1* | -4.3 | 1.3 | i | . | . | . | NR2E3 ag confirm-2=65.9;GAL4-VP16 luc=47.4
CC(OC(=O)CCC(=O)c1ccc(Cl)s1)C(=O)NC1(C#N)CCCCC1 (centres undefined) | -21.9 | 4.0 | 2.5 | i | 24.4* | -8.8 | -3.2
CCNC(=O)C1CCCN(C(=O)Cc2ccc3ccccc3c2)CC1 (centres undefined) | -28.6 | 1.8 | -2.3 | i | . | . | .
COC(=O)[C@H]1C[C@@]2(C)c3ccccc3N(S(=O)(=O)c3ccccc3)[C@H]2N1 | . | -2.1 | . | . | . | . | .
O=C(NCCc1ccccc1)c1ccc2c(c1)OCCO2 | 46.0 | 3.2 | 1.1 | i | -0.8 | . | .
CC1NC(=O)NC1CCCCCC(=O)Nc1ccc(F)cc1 (centres undefined) | -17.9 | -8.0 | 0.1 | i | 85.6* | 89.3* | 90.4*
Fc1ccc(C(CCCn2nnc(-c3cccnc3)n2)c2ccc(F)cc2)cc1 | 51.9 | -4.2 | 0.4 | i | -0.3 | . | . | NR2E3 ag confirm-2=55.1;GAL4-VP16 luc=50.9

Compound activity deposited in PubChem BioAssay by several laboratories.
